By inhibition is commonly meant the change of the read-out against control, counted positive when it falls.

The values that follow come from PubChem BioAssay.

Activity calls are given as the source filed them.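 How the source made its calls, unless noted: active means fluorescence slope higher than the sample average by over 3 SD (cut at about -0.22 in these data, passing the limit was not always enough); inactive means the rest.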

Test [1] in a line: inhibitors of TNFa-induced NFkB p65 translocation, primary screen, imaging, HUVEC, MLSMR starter and 10KST1 sets (AID 438;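 active means inhibition above 20% together with a positive visual image hit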;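 further: compound added about 3h40 before a 20 min TNFalpha stimulation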;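 on inhibition: signal is the nuclear over cytoplasmic p65 intensity ratio per well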). The settings on record: HUVEC TNFa-induced p65 nuclear translocation; cell count: measured here: nuclei count (cytotoxicity indicator), at 2.08 µM; inhibition: at 2 µM, stronger effect = higher value, 0% TNFa-plus-vehicle, 100% no-TNFa wells.
Test [2] is described as follows: inhibitors of E-selectin induction by TNFa, primary screen, imaging, HUVEC, immunofluorescence, MLSMR starter and 10KST1 sets (AID 487;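 active means visually confirmed hit in the image check and inhibition above 20%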;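 on inhibition: signal is fraction of cell area covered by stained E-selectin grains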;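 on nuclei count: 100% = median nuclei count of all wells on the same plate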). To be noted: HUVEC TNFalpha-induced E-selectin immunofluorescence imaging, at 2 µM; inhibition: stronger effect = higher value; nuclei count: measured here: cell number, toxicity.
The nature of test [3]: DUSP6 inhibitors restoring Erk phosphorylation by chemical complementation, primary imaging in DUSP6-transfected HeLa (AID 609;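 active means compounds giving at least 50% inhibition in the cell-based MKP-3 phosphatase rescue imaging test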;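 on inhibition: phospho-Erk level distribution per well compared with pooled transfected vehicle control wells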). To be noted: HeLa MKP-3 transfected, phospho-Erk imaging KS statistic, at 10 µM, cells stimulated with TPA for 15 min.
In test [4] the target is Dual specificity protein phosphatase 6 (Homo sapiens) (UniProt Q16828). The test is described as above. The settings on record: HeLa MKP-3 transfected, phospho-Erk imaging KS statistic; at 10 µM; stronger effect = higher value; cells stimulated with TPA for 15 min.
Sequence of Dual specificity protein phosphatase 6 (Homo sapiens) (Q16828 whole entry, looked up): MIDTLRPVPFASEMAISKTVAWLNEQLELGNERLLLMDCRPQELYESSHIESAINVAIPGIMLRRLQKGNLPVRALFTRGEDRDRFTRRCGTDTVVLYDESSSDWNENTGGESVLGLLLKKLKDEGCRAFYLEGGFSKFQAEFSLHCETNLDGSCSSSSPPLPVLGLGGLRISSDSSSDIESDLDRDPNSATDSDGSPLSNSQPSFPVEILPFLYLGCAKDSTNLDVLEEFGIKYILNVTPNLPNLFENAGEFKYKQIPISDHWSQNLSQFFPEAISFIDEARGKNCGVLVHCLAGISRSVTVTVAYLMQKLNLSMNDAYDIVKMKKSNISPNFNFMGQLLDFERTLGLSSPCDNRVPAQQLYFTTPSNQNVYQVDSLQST
The target in test [5] is Voltage-gated potassium channel subunit beta-2 (Rattus norvegicus) (UniProt P62483). Description: KvBeta enzyme negative modulators, primary screen, biochemical, NADPH fluorescence (AID 622).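 Further: slope of raw intensity against log time taken from 70 to 1610 s.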 The settings on record: recombinant KvBeta, 4-cyanobenzaldehyde reduction, at 10 µM, stronger effect = higher value.
Sequence of Voltage-gated potassium channel subunit beta-2 (Rattus norvegicus) (P62483 whole entry, looked up): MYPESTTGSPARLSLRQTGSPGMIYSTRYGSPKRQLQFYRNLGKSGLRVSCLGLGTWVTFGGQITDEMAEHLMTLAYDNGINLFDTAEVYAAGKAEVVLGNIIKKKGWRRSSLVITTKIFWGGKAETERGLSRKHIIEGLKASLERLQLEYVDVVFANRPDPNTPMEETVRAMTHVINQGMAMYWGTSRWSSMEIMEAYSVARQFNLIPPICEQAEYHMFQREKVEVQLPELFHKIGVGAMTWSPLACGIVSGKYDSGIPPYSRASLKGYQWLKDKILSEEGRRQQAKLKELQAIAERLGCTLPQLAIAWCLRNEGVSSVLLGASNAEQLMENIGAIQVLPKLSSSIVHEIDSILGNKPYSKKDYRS
Test [6] shares this target. Description: KvBeta positive modulators, primary screen, biochemical, NADPH fluorescence (AID 623;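 active means NADPH fluorescence slope more negative than the mean of all samples by about 3 SD, 99.7% confidence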;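 further: fluorescence intensity change per second fitted from 20 to 320 s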). To be noted: Recombinant KvBeta, NADPH fluorescence decrease slope, 10 min; at 10 µM; stronger effect = lower value.
Test [7] has as its target Muscarinic acetylcholine receptor M4 (Homo sapiens) (UniProt P08173). Nature of the test: compounds altering M4/GIRK thallium flux, either direction, primary screen, M4 allosteric agonist project, cell-based, HEK293 M4/GIRK, BTC-AM (AID 625;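 active means fluorescence slope after compound addition differing from the mean of all tested samples at 99.7% confidence, mostly higher but some lower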;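 further: thallium influx through GIRK channels coupled to M4 in HEK293 cells with BTC-AM dye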). The settings on record: at 10 µM, actives lie on both sides. In a few lines:
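assay system = HEK293 cells with M4 receptor and GIRK channels | medium = pH 7.3 thallium assay buffer | doses = 10 µM final, single point | timing = cells overnight at 37 °C, BTC-AM loading 1 h, reads 2 min total | signal = BTC-AM fluorescence, 1 Hz kinetic reads | read-out = post-addition slope, 15–24 s, of baseline-normalized fluorescence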

The nature of test [8]: inhibitors of larval lipid processing in zebrafish, primary screen, whole organism, PED6 fluorescence, gall bladder and intestine (AID 686;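 active means a full or partial loss of lipid-probe fluorescence in the fish gall bladder, intestine or both, judged by eye; inactive means no fluorescence loss, or compound toxic to the fish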;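 further: larvae 5 to 7 days old with five fish per well; signal comes from phospholipase A2 cleavage of quenched PED6 carried via bile; overnight exposure to compound and PED6 before scoring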). To be noted: Zebrafish larvae PED6 lipid processing, fluorescence scoring; screened at 20 µM (by protocol). In a few lines: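 Also added: quenched phospholipase substrate PED6, 100 nM final, ingested by larvae; System: zebrafish larvae, 5-7 d; Quantity: 5 larvae per well; Compound: 20 µM single dose; Schedule: overnight compound and PED6 incubation; Read-out: visual per-well fluorescence inhibition score; Measured by: By-eye fluorescence microscopy; Medium: E3.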

Test [9] is described as follows: inhibitors of Chlamydomonas gravitaxis, primary screen, whole organism, Chlamydomonas reinhardtii, WT vs cilia-less mutant, absorbance, 96-well (AID 463189;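 active means inhibition at or above 50% relative to wild type and mutant plate controls; inactive means inhibition below 50%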;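 further: 0% = wild type cc124 cells in DMSO and 100% = ciliumless bld1 mutant cells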). To be noted: OD600 absorbance, 2 days, at 10 µM, stronger effect = higher value.
Setting [10] is: measured here: cell density z-score.
[11] abbreviates: measured here: nuclear c-Myc green intensity z-score.
The mark [12] stands for this setting: measured here: nuclear pErk red intensity z-score, stronger effect = higher value.

Sequence of Muscarinic acetylcholine receptor M4 (Homo sapiens) (P08173 whole entry, looked up): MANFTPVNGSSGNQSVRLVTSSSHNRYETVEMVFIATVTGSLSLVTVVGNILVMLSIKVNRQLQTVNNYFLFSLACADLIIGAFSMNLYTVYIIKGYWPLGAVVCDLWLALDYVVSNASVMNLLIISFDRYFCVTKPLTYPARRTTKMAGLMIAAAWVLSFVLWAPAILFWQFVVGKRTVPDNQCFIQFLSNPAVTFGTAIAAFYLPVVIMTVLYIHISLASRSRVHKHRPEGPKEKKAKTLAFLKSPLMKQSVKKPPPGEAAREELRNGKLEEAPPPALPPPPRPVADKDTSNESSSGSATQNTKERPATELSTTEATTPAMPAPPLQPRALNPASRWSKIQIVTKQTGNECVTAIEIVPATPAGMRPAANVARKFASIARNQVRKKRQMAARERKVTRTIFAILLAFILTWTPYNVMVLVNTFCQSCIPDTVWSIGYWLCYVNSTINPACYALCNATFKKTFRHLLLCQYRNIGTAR

`COC(=O)CCc1c(C)[nH]c(=S)[nH]c1=O`: in test [1], the cell count amounted to 364. Moreover, the inhibition in test [1] was -0.7% (inactive); in test [2] it was -74.5% (inactive); in test [4] it was -4.78% (inactive); in [9], -5.54% (inactive). Also, the nuclei count in [2] came out at 111%. Besides, the values for the z-score in test [3] (setting [10]), in test [3] (setting [11]) and in [3] (setting [12]) were -0.296, -0.397 and -1.03, respectively. In addition, the fluorescence slope was -0.521 (inactive) in test [5] and 0.00625 (inactive) in test [7]. Moreover, the NADPH fluorescence slope in [6] was -2.4e-05 (inactive). Moreover, the result in [8] was inactive.
With `CCSC1=C(C#N)C(c2cccs2)C(C(=O)OC)=C(C)N1` (stereo unspecified), the cell count in test [1] stood at 704. Also, the inhibition was -1% (inactive) in test [1], -26.7% (inactive) in test [2], 2.46% (inactive) in [4] and -1.08% (inactive) in test [9]. In [2], this compound registered a nuclei count of 161%. The z-score in test [3] (setting [10]) was 1.09; in test [3] (setting [11]) it was -0.139; in test [3] (setting [12]), -1.35. Moreover, the fluorescence slope in test [5] is -0.442 (inactive); in [7] it was 0.00541 (inactive). Further, the NADPH fluorescence slope in [6] is -5.3e-05 (inactive). Further, in test [8], the call was inactive.
With `COC(=O)c1c(C)[nH]c(C(=O)OCc2ccc(F)cc2)c1C`, the cell count in test [1] is 693. The inhibition is -3.8% (inactive) in test [1], 50.5% (inactive) in test [2], 7.21% (inactive) in [4] and 80.6% (active) in [9]. The nuclei count in test [2] amounted to 160%. Also, the z-score in test [3] (setting [10]) was -0.559; in test [3] (setting [11]), -1.43; in test [3] (setting [12]) it was -0.0192. Further, the fluorescence slope in [5] was -0.461 (inactive); in test [7], 0.00635 (inactive). Further, the NADPH fluorescence slope in [6] is -1.9e-05 (inactive). In addition, the result in test [8] was inactive.
In the case of `CC(O)(C#CCN1CCOCC1)c1ccccc1` (stereo unspecified), the cell count in test [1] was found to be 634. The inhibition in test [1] is 1.5% (inactive); in [2] it was -34.4% (inactive); in test [4], -5.81% (inactive); in test [9] it was 17.4% (inactive). This compound also had a nuclei count in test [2] of 149%. In addition, the z-score in [3] (setting [10]) amounted to 0.104; in test [3] (setting [11]), 0.285; in test [3] (setting [12]), 0.53. Besides, the fluorescence slope is -0.455 (inactive) in test [5] and 0.00484 (inactive) in test [7]. For the same compound, the NADPH fluorescence slope in test [6] is -5.1e-05 (inactive). The call in [8] was inactive.
For `COc1nnnc2c1sc1nc(N3CCOCC3)c3c(c12)CC(C)(C)OC3`, the cell count in [1] was found to be 590. For the same compound, the inhibition is -3.9% (inactive) in test [1], -92.2% (inactive) in [2], -13.3% (inactive) in [4] and -3.82% (inactive) in test [9]. For the same compound, in test [2], the nuclei count was found to be 154%. Besides, the z-score in [3] (setting [10]) was 0.493; in [3] (setting [11]) it was 0.116; in test [3] (setting [12]) it was -0.785. In addition, the values for the fluorescence slope in test [5] and in test [7] were -0.482 (inactive) and 0.00514 (inactive), respectively. Also, the NADPH fluorescence slope in test [6] is -0.000107 (inactive). In [8], the outcome was inactive.
Take `CCCc1cc(=O)oc2c(CN3CCCC3)c(O)ccc12`: in [1], the cell count was determined as 571. Moreover, the inhibition in test [1] is -10.8% (inactive); in test [2], -11.6% (inactive); in test [4], 0.671% (inactive); in test [9] it was -1.86% (inactive). The compound further gave a nuclei count in test [2] of 118%. The z-score in test [3] (setting [10]) was 0.0938; in test [3] (setting [11]), -0.952; in [3] (setting [12]), -1.55. Further, the fluorescence slope in [5] was -0.0292 (inactive); in test [7], 0.0058 (inactive). The NADPH fluorescence slope in [6] was 1.1e-05 (inactive). For the same compound, the outcome in test [8] was inactive.
Regarding `COC(=O)c1ccccc1OCc1cccc(C)n1`, the cell count in [1] amounted to 642. For the same compound, the inhibition in [1] was -3.5% (inactive); in test [2] it was -85% (inactive); in [4], 1.9e-07% (inactive); in test [9], -11.3% (inactive). In test [2], this compound yielded a nuclei count of 138%. For the same compound, the z-score in test [3] (setting [10]) was 0.411; in test [3] (setting [11]) it was 0.832; in test [3] (setting [12]) it was -0.721. Moreover, the results for the fluorescence slope in [5] and in test [7] were -0.495 (inactive) and 0.00518 (inactive), respectively. Further, in [6], the NADPH fluorescence slope is -3.1e-05 (inactive). Besides, the compound was classed as inactive in test [8].
